In ChEMBL document CHEMBL4411328, “Synthesis and Structural/Functional Characterization of Selective M14 Metallocarboxypeptidase Inhibitors Based on Phosphinic Pseudopeptide Scaffold: Implications on the Design of Specific Optical Probes” (J Med Chem, 2019):
Active and inactive are the calls of the source. The calls are words filed in the database; no cut-off is given here.

Experiments:
Carboxypeptidase A1 = biological target: T1, Carboxypeptidase A1 (Homo sapiens, UniProt P15085); test: Inhibition of human CPA1 using AAFP as substrate preincubated for 45 mins to 2 hrs measured at 30 sec intervals for 15 mins by UV/vis-spectrophotometry
T1 sequence (P15085 whole entry): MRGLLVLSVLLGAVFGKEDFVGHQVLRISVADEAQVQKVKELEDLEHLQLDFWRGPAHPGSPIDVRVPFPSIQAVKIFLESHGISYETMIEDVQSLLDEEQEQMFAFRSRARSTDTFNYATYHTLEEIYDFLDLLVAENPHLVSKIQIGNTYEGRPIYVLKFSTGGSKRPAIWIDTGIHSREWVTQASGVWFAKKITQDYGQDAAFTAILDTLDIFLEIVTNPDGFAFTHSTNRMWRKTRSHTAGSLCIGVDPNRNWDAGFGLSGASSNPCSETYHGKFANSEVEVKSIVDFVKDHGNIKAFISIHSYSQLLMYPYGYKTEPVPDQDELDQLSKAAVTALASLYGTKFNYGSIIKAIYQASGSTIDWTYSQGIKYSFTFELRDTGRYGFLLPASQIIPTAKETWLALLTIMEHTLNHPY
Procedure, shortened: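 hCPA1 was used at 1.0x10-8 M with AAFP substrate at 1.0x10-4 M, read at 355 nm. Enzyme and inhibitor were preincubated 45 min at 37 °C before substrate was added. Initial velocities were read every 30 sec for 15 min, in triplicate. Apparent Ki came from a fit to the tight-binding equation.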

Carboxypeptidase A2 = biological target: T2, Carboxypeptidase A2 (Homo sapiens, UniProt P48052); test: Inhibition of human CPA2 using AAFP as substrate preincubated for 45 mins to 2 hrs measured at 30 sec intervals for 15 mins by UV/vis-spectrophotometry
T2 sequence (P48052 whole entry): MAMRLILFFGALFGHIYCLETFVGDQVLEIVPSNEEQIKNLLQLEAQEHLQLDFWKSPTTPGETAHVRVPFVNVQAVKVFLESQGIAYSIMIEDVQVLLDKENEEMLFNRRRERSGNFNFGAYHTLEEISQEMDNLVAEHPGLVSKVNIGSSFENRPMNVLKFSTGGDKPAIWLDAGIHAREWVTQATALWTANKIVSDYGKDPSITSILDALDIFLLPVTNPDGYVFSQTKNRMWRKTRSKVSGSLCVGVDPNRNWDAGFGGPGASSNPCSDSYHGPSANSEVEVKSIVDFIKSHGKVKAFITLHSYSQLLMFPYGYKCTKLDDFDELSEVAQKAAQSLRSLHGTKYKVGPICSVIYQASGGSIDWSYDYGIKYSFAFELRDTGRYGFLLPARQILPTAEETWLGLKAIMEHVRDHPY
Procedure, shortened: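 hCPA2 was used at 3.0x10-8 M with AAFP substrate at 1.0x10-4 M, read at 355 nm, in 20 mM Tris-HCl pH 7.5, 500 mM NaCl, 1% DMSO, 0.05% Brij-35. After a 45 min preincubation at 37 °C, initial rates were followed at 30 sec intervals for 15 min, in triplicate. Kiapp was fitted by the tight-binding equation.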

Carboxypeptidase A4 = biological target: T3, Carboxypeptidase A4 (Homo sapiens, UniProt Q9UI42); test: Inhibition of human CPA4 using AAFP as substrate preincubated for 45 mins to 2 hrs measured at 30 sec intervals for 15 mins by UV/vis-spectrophotometry
T3 sequence (Q9UI42 whole entry): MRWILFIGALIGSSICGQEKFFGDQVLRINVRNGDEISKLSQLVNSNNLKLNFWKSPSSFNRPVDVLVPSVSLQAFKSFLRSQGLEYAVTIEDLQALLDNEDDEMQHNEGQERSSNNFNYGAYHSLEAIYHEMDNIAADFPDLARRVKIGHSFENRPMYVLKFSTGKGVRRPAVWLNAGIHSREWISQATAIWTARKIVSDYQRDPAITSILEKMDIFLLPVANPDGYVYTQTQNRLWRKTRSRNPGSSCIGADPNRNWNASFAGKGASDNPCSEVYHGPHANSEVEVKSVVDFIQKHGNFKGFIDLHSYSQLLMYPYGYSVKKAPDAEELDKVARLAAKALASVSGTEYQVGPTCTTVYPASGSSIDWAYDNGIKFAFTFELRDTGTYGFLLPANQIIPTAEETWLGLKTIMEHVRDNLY
Procedure, shortened: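 Enzyme was hCPA4 at 4.3x10-8 M, with 1.0x10-4 M AAFP and detection at 355 nm. Inhibitor and enzyme were preincubated 45 min at 37 °C, then initial velocities were taken over 15 min (30 sec reads), in triplicate. Kiapp was obtained from the tight-binding fit.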

Carboxypeptidase B = Carboxypeptidase B (Homo sapiens, UniProt P15086); test: Inhibition of human CPB1 using AAFA as substrate preincubated for 45 mins to 2 hrs measured at 30 sec intervals for 15 mins by UV/vis-spectrophotometry
Chain of Carboxypeptidase B (P15086 whole entry): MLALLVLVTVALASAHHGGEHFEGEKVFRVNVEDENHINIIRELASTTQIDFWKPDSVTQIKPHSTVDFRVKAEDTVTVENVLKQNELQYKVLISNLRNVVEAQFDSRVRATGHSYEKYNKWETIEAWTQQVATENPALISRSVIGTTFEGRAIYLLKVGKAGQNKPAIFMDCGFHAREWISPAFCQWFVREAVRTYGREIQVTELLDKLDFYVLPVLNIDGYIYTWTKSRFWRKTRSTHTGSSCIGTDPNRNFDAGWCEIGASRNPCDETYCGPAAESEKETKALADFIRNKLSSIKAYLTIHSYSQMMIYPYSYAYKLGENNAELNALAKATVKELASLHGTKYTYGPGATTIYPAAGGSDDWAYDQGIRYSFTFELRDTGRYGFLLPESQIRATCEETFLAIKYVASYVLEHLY
Procedure, shortened: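 hCPB1 was used at 6.0x10-9 M with 1.0x10-4 M AAFA, read at 355 nm. After 45 min preincubation with inhibitor at 37 °C, residual activity at varied inhibitor concentrations was followed for 15 min at 30 sec intervals, in triplicate. Kiapp was fitted with the tight-binding equation.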

[1] = biological target: T4, Carboxypeptidase D (Homo sapiens) (UniProt O75976); test: Inhibition of human CPD at 1 nM to 1 mM using AAFA as substrate preincubated for 45 mins to 2 hrs measured at 30 sec intervals for 15 mins by UV/vis-spectrophotometry
T4 sequence (whole entry): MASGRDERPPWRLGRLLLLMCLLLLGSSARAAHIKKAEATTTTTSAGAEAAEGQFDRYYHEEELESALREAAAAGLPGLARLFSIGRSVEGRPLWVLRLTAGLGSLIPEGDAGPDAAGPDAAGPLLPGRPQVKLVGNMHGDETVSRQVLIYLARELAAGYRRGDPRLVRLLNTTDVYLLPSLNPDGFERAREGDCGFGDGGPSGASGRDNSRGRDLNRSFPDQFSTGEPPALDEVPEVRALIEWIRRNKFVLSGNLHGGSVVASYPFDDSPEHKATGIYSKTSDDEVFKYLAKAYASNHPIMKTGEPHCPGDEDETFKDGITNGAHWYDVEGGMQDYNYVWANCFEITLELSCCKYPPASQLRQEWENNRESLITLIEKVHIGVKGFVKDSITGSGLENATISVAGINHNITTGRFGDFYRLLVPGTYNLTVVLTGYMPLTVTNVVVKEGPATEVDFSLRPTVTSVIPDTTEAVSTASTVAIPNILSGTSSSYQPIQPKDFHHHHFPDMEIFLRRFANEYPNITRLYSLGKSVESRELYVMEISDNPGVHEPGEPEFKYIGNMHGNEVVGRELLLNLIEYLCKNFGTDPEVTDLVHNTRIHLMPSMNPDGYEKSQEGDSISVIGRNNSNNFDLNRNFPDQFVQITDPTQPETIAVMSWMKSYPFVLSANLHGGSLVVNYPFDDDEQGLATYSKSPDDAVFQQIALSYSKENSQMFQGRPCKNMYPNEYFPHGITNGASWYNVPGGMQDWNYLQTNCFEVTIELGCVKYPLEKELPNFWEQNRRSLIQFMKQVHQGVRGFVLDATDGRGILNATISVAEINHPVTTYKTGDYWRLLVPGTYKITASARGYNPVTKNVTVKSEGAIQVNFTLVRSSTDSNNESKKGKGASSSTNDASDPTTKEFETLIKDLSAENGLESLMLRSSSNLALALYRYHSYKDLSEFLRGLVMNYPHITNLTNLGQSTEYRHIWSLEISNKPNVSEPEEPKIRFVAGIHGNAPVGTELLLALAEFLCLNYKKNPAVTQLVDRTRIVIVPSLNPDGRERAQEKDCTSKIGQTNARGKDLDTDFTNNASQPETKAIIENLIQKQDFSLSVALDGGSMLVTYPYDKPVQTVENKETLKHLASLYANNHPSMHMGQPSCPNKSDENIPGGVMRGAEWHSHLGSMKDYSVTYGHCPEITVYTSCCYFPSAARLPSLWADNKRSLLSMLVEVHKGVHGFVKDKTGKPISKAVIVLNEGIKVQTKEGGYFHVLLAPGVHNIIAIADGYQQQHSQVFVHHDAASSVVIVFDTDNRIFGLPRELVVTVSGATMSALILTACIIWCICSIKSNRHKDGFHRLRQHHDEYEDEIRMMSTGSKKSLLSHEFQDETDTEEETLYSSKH
Procedure, shortened: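 hCPD was used at 2.0x10-8 M with AAFA substrate at 1.0x10-4 M, monitored at 355 nm. Buffer was 20 mM Tris-HCl pH 7.5, 100 mM NaCl, 1% DMSO, 0.05% Brij-35. Preincubation was 45 min at 37 °C. Residual activity at a range of inhibitor concentrations was measured from initial rates (30 sec reads, 15 min), in triplicate. Kiapp came from the tight-binding fit.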

- Ki (Carboxypeptidase A1): 0.04 nM
- Ki (Carboxypeptidase A2): 1 nM
- Ki (Carboxypeptidase A4): 0.39 nM
- Ki (Carboxypeptidase B): 0.12 nM
- inhibition [1]: inactive
Structure (SMILES): CC(=O)N[C@@H](CC(C)C)C(=O)N[C@@H](Cc1ccccc1)P(=O)(O)C[C@@H](Cc1ccccc1)C(=O)O
